Test results: ChEMBL document CHEMBL1132196, “Synthesis, biochemical evaluation, and classical and three-dimensional quantitative structure-activity relationship studies of 7-substituted-1,2,3,4-tetrahydroisoquinolines and their relative affinities toward phenylethanolamine N-methyltransferase and the alpha2-adrenoceptor” (J Med Chem, 1999)

What was measured:
Bos taurus = species: Bos taurus; assay: Binding selectivity against PNMT and alpha-2-adrenoceptors, measured as a ratio of respective in vitro Ki's.
[1] = molecular target: T1, Adrenergic receptor alpha-2 (Rattus norvegicus, UniProt P22086+P19328+P22909); assay: In vitro inhibitory activity against Alpha-2 adrenergic receptor using [3H]clonidine as radioligand in male Sprague-Dawley rats; format: protein assay
T1 sequence (P22086 whole entry): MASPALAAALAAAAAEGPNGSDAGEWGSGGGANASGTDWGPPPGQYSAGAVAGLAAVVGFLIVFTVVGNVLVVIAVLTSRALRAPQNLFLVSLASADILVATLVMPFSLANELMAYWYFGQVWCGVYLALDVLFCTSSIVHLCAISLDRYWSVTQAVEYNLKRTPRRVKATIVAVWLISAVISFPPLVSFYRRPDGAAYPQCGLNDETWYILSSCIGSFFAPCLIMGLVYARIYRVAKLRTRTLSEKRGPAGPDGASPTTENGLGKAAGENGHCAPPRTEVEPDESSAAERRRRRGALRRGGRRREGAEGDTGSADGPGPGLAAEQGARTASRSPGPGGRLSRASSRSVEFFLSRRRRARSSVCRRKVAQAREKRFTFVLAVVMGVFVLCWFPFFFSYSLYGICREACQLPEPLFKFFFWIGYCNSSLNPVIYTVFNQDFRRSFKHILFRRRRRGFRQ
T1 sequence (P19328 whole entry): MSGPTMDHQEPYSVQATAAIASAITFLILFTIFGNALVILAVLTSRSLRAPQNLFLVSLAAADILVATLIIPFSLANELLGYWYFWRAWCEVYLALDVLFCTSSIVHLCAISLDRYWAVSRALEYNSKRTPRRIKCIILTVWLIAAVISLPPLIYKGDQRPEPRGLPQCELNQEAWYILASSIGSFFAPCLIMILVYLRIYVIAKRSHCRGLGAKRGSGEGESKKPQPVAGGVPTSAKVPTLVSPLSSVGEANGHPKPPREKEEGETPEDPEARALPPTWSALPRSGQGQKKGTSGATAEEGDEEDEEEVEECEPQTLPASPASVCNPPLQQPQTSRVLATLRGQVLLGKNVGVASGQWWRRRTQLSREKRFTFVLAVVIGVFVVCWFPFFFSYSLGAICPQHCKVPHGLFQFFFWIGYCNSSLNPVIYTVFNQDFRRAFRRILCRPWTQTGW
T1 sequence (P22909 whole entry): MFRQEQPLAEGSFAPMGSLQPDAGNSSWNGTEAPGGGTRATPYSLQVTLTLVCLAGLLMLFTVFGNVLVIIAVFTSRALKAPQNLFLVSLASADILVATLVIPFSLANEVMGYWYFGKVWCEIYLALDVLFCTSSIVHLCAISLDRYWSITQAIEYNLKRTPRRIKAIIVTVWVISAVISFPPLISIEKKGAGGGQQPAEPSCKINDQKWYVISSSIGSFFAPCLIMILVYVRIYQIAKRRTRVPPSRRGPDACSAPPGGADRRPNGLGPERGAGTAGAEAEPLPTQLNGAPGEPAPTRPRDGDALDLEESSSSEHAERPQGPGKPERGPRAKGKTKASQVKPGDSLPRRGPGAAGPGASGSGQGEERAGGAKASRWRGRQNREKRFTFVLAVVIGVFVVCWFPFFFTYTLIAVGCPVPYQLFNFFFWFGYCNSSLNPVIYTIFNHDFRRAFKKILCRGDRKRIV
Summary of the method: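 Rat cerebral cortex (male Sprague–Dawley) homogenised in ice-cold 50 mM Tris/HCl pH 7.7, washed by three 50 000g spins, resuspended in 200 volumes. [3H]clonidine 4.0 nM final, 25 °C for 30 min, filtration, scintillation counting. Nonspecific binding with 2 μM phentolamine. Quadruplicate, five concentrations over 16-fold range. IC50 by log-probit; Ki = IC50/(1+[clonidine]/KD).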

[2] = molecular target: T2, Phenylethanolamine N-methyltransferase (Bos taurus, UniProt P10938); assay: In vitro inhibitory activity against bovine adrenal phenylethanolamine N-methyl-transferase (PNMT)
T2 sequence (P10938 whole entry): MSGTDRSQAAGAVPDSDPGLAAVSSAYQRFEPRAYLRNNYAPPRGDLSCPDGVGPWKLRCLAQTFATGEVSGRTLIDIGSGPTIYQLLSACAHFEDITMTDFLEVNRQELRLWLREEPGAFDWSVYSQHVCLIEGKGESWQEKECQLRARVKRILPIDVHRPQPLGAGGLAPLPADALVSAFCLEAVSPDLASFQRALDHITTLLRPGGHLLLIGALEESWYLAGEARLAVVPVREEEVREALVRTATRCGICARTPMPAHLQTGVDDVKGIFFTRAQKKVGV

[3] = molecular target: T2, Phenylethanolamine N-methyltransferase; assay: In vitro inhibitory activity against bovine adrenal phenylethanolamine N-methyltransferase(PNMT)

| Compound | Selectivity (Bos taurus) | Ki [1] | Ki [2] | Ki [3] |
| --- | --- | --- | --- | --- |
| Oc1ccc2c(c1)CNCC2 | 0.85 |  |  |  |
| CC(=O)Nc1ccc2c(c1)CNCC2 | 0.48 | 9.1 µM | 190 µM |  |
| COc1ccc2c(c1)CNCC2 | 0.022 |  | 21 µM |  |
| O=[N+]([O-])c1ccc2c(c1)CNCC2 | 10 |  | 0.41 µM |  |
| Nc1ccc2c(c1)CNCC2 | 0.11 |  | 27 µM |  |
| O=S(=O)(c1ccccc1)c1ccc2c(c1)CNCC2 | 1.5 | 21 µM | 14 µM |  |
| CC(=O)c1ccc2c(c1)CNCC2 | 1.2 |  | 4.9 µM |  |
| Brc1ccc2c(c1)CNCC2 |  |  |  | 0.29 µM |
| NC(=O)c1ccc2c(c1)CNCC2 | 0.36 |  | 64 µM |  |
| COC(=O)c1ccc2c(c1)CNCC2 | 0.68 |  | 6.7 µM |  |
| NS(=O)(=O)c1ccc2c(c1)CNCC2 | 180 |  |  |  |
| O=S(=O)(Nc1ccc(Cl)cc1)c1ccc2c(c1)CNCC2 | 2.4 |  |  |  |
| CS(=O)(=O)NCc1ccc2c(c1)CNCC2 | 0.055 |  |  |  |
| O=C(c1ccc2c(c1)CNCC2)C(F)(F)F | 5.6 |  | 5.7 µM |  |
| C[S+]([O-])c1ccc2c(c1)CNCC2 (configuration not stated) | 1.1 | 51 µM | 45 µM |  |
| O=S(=O)(c1ccc2c(c1)CNCC2)C(Cl)(Cl)Cl |  |  |  | 1.3 µM |
| O=C(c1ccccc1)c1ccc2c(c1)CNCC2 | 9.3 |  | 2.9 µM |  |
| CS(=O)(=O)N(c1ccc2c(c1)CNCC2)S(C)(=O)=O | 0.042 |  | ~4500 µM |  |
| NCc1ccc2c(c1)CNCC2 | 0.0063 |  | 1900 µM |  |
| C=CCS(=O)(=O)c1ccc2c(c1)CNCC2 | 9.7 |  | 9.8 µM |  |
| O=C(O)c1ccc2c(c1)CNCC2 | 1 |  | 470 µM |  |
| CS(=O)(=O)c1ccc2c(c1)CNCC2 | 120 | 160 µM | 1.3 µM |  |
| CS(=O)(=O)Nc1ccc2c(c1)CNCC2 | 0.23 |  |  |  |
| N#Cc1ccc2c(c1)CNCC2 | 5.2 |  | 1.4 µM |  |
| OCc1ccc2c(c1)CNCC2 | 0.21 |  | 11 µM |  |
